Columns and labels:
[1] = biological target: cAMP-dependent protein kinase catalytic subunit beta (Homo sapiens) (UniProt P22694); assay: Inhibition of human recombinant PKACbeta at 40 nM in presence of ATP by radiometric assay relative to control
[2] = biological target: T1, Mitogen-activated protein kinase kinase kinase 3 (Homo sapiens) (UniProt Q99759); assay: Inhibition of human recombinant MAP3K3 at 40 nM related to control ULK1
T1 sequence (whole entry): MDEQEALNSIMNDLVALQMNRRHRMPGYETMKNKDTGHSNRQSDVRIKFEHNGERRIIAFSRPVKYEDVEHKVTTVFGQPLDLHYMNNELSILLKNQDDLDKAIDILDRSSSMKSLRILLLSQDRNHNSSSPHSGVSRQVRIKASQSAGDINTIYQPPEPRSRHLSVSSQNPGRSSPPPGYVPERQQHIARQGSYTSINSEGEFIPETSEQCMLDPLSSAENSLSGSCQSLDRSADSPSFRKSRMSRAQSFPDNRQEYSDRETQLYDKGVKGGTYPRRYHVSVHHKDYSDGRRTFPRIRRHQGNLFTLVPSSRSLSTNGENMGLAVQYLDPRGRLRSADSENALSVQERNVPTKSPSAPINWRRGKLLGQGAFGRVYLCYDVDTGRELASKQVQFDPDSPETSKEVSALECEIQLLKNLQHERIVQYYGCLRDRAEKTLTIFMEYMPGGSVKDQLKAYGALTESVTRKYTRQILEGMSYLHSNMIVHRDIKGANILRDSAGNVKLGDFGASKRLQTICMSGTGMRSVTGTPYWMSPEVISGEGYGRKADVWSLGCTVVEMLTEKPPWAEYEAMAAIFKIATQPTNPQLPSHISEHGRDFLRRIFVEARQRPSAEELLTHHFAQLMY

[3] = biological target: Tyrosine-protein kinase receptor UFO (Homo sapiens) (UniProt P30530); assay: Inhibition of human recombinant AXL at 15 nM in presence of ATP by radiometric assay relative to control
In short: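 Panel of 327 recombinant human kinases, each assayed in vitro by radiometric activity assay in duplicate at a single inhibitor concentration per compound, chosen with reference to its ULK1 inhibition. Activity remaining was expressed as percent of vehicle control, and percent inhibition was calculated as 100 minus percent activity remaining.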

[4] = biological target: Ribosomal protein S6 kinase alpha-5 (Homo sapiens) (UniProt O75582); assay: Inhibition of human recombinant MSK1 at 15 nM in presence of ATP by radiometric assay relative to control
[5] = biological target: Serine/threonine-protein kinase 32A (Homo sapiens) (UniProt Q8WU08); assay: Inhibition of human recombinant YANK1 at 15 nM in presence of ATP by radiometric assay relative to control
[6] = biological target: Fibroblast growth factor receptor 3 (Homo sapiens) (UniProt P22607); assay: Inhibition of human recombinant FGFR3 at 500 nM in presence of ATP by radiometric assay relative to control
[7] = biological target: Interleukin-1 receptor-associated kinase 1 (Homo sapiens) (UniProt P51617); assay: Inhibition of human recombinant IRAK1 at 500 nM in presence of ATP by radiometric assay relative to control
[8] = biological target: T2, Serine/threonine-protein kinase Sgk2 (Homo sapiens) (UniProt Q9HBY8); assay: Inhibition of human recombinant SGK2 at 500 nM in presence of ATP by radiometric assay relative to control
T2 sequence (whole entry): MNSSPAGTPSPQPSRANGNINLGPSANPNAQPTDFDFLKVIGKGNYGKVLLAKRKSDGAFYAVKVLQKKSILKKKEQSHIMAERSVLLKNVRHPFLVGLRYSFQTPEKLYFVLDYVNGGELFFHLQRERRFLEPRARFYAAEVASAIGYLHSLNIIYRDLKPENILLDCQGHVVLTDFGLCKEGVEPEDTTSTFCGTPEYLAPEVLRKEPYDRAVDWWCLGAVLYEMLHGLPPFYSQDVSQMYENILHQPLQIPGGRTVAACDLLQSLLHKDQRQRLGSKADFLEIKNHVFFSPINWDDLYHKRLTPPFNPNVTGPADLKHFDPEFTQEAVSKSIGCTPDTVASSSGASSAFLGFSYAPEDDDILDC

[9] = biological target: T3, Phosphorylase b kinase gamma catalytic chain, liver/testis isoform (Homo sapiens) (UniProt P15735); assay: Inhibition of human recombinant PHKg2 at 500 nM related to control ULK1
T3 sequence (whole entry): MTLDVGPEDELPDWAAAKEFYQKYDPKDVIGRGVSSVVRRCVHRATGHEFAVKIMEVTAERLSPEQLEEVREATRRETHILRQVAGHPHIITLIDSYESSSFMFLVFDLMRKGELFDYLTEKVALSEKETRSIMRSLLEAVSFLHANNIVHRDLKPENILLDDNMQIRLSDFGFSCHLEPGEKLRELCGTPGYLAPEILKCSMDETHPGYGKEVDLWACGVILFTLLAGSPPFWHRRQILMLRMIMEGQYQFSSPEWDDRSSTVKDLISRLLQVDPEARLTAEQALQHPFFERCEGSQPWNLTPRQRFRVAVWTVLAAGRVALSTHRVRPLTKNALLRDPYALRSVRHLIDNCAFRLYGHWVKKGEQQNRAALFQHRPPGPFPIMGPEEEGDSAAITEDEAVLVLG

[10] = biological target: Serine/threonine-protein kinase SIK2 (Homo sapiens) (UniProt Q9H0K1); assay: Inhibition of human recombinant QIK at 500 nM related to control ULK1
Chain of Serine/threonine-protein kinase SIK2 (Homo sapiens) (Q9H0K1 whole entry, looked up): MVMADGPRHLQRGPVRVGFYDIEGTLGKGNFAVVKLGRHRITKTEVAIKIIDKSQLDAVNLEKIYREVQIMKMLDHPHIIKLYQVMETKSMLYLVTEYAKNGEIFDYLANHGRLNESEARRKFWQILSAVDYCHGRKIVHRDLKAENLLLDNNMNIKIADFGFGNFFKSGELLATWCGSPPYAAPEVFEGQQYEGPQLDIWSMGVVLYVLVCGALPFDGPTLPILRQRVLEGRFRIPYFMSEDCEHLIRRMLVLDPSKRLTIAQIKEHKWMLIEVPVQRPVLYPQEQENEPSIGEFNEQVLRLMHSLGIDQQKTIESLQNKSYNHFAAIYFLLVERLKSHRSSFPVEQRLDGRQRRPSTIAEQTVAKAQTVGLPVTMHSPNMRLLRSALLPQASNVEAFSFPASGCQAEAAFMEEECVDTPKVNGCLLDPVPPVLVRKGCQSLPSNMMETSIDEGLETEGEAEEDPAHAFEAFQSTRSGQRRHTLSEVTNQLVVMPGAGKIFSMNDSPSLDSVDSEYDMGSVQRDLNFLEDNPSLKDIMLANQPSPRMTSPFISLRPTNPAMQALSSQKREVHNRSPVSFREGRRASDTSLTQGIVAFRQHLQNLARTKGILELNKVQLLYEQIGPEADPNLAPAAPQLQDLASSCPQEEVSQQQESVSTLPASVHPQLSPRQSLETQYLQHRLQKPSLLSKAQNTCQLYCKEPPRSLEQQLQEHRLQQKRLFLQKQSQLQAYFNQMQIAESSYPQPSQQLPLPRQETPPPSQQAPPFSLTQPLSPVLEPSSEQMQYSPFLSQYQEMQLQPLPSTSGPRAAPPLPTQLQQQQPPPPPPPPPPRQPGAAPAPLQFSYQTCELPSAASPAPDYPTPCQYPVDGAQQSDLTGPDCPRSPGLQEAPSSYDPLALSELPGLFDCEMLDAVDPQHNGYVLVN

Chain of Serine/threonine-protein kinase 32A (Homo sapiens) (Q8WU08 whole entry): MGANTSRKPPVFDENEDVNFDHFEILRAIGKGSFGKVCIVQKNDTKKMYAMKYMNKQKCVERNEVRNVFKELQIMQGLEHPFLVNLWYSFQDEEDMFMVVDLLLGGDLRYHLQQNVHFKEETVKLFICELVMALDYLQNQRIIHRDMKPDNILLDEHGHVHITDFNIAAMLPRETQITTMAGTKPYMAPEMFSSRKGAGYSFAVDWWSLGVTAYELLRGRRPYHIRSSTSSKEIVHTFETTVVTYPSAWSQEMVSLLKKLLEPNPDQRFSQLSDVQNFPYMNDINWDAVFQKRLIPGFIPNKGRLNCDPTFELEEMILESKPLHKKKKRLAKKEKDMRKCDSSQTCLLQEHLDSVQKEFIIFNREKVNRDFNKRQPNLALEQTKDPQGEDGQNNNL
Chain of Interleukin-1 receptor-associated kinase 1 (Homo sapiens) (P51617 whole entry, looked up): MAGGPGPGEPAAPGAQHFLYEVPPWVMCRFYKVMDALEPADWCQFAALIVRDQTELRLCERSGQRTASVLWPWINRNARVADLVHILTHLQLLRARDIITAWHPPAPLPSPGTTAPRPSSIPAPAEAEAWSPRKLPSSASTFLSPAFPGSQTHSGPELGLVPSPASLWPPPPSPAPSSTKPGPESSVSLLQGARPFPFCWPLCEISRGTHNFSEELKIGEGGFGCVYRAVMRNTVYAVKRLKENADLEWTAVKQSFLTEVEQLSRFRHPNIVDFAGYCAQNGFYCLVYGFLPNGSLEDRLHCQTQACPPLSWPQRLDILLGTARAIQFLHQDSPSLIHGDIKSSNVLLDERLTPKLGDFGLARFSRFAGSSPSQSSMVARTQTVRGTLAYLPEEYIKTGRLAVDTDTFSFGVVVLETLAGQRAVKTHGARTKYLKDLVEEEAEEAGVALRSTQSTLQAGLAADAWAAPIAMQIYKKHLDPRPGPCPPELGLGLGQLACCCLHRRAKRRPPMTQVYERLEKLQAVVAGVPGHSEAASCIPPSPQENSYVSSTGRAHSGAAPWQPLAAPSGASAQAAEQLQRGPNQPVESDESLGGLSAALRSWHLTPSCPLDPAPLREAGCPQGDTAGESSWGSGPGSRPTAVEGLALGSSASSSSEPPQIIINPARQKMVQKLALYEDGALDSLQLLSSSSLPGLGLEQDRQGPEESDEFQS
Chain of Tyrosine-protein kinase receptor UFO (Homo sapiens) (P30530 whole entry): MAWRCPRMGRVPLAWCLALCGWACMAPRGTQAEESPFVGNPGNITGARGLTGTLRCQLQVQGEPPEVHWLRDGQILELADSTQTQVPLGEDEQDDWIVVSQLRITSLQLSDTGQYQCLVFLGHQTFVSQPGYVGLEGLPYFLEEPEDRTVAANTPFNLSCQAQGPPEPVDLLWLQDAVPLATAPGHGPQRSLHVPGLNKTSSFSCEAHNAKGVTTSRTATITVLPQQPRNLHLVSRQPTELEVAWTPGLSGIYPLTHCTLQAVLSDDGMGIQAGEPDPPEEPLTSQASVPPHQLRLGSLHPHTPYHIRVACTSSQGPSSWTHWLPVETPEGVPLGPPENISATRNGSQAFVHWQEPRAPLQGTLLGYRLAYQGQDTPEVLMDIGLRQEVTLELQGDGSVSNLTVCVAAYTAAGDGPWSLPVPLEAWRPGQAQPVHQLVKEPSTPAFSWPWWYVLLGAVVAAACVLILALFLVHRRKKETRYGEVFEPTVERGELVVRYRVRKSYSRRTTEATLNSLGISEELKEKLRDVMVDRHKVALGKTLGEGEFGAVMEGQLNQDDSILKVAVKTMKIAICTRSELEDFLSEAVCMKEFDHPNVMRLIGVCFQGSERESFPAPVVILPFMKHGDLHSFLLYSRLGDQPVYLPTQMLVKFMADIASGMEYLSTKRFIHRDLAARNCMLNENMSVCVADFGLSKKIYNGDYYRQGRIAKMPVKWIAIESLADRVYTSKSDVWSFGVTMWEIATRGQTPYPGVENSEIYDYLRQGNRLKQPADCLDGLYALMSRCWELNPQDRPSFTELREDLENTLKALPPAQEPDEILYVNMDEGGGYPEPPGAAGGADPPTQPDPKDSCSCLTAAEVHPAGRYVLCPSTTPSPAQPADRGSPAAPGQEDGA
Chain of Ribosomal protein S6 kinase alpha-5 (Homo sapiens) (O75582 whole entry, looked up): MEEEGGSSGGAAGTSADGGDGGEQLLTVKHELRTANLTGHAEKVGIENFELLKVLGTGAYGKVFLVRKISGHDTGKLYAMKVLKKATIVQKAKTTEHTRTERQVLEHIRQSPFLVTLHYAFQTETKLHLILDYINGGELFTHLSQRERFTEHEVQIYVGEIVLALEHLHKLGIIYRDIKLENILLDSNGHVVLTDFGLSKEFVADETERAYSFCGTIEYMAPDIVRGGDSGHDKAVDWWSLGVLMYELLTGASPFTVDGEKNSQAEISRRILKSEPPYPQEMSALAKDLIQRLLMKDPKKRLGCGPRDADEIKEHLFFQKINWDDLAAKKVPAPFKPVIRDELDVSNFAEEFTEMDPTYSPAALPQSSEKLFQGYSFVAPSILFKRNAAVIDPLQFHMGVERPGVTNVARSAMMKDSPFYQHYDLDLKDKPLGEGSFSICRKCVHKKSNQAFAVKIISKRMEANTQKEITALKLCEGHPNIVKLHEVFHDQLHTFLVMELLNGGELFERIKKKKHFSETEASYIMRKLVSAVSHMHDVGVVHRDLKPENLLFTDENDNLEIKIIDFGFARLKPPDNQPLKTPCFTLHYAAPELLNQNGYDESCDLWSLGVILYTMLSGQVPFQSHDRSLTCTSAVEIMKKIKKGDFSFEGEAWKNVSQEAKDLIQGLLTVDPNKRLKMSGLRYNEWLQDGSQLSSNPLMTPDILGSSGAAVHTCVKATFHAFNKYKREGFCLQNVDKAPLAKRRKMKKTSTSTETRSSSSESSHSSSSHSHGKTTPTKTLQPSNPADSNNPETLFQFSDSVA
Chain of Fibroblast growth factor receptor 3 (Homo sapiens) (P22607 23-806 limits assumed): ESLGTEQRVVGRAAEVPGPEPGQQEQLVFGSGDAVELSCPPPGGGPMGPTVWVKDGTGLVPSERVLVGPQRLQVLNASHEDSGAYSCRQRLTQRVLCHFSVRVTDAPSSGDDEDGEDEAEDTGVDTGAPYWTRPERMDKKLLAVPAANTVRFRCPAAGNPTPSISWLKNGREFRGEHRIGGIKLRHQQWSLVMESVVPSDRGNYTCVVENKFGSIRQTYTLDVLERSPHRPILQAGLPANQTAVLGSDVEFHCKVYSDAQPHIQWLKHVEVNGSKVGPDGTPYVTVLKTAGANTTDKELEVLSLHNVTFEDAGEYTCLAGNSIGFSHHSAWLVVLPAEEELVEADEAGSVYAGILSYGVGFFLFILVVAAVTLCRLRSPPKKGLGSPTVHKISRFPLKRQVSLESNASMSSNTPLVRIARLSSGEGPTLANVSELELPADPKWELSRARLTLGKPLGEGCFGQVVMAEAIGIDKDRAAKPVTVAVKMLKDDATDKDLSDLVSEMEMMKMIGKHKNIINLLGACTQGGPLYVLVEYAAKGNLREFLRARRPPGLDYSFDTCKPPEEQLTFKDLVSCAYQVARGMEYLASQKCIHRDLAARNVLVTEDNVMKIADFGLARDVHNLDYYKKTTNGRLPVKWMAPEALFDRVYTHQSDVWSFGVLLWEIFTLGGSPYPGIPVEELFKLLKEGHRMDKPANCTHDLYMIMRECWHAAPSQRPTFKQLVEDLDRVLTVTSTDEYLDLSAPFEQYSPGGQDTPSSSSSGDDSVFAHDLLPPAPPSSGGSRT

O=C(N[C@@H](C1CC1)C(F)(F)F)c1cc(-c2cnn3cc(-c4ccc(F)cc4)cnc23)cs1 gave an inhibition [1] of 0% and a fold change (FC) [2] of 0.
In the case of CC(C)[C@H](NC(=O)c1cc(-c2cnn3cc(-c4ccc(OCCN5CCCCC5)cc4)cnc23)cs1)C(F)(F)F, the inhibition [3] is reported as 11%, the inhibition [4] is reported as 2% and the inhibition [5] is reported as 2%.
For CNC(=O)c1ccccc1Oc1nc(Nc2cc(OC)c(OC)c(OC)c2)ncc1Br, the inhibition [6] was 42%, the inhibition [7] was 15% and the inhibition [8] was 17%. For the same compound, the fold change (FC) [9] was 0 and the fold change (FC) [10] was 0.

Reference: ChEMBL document CHEMBL5653631, “A Potent and Selective ULK1 Inhibitor Suppresses Autophagy and Sensitizes Cancer Cells to Nutrient Stress” (iScience, 2018)
